Laboratory results as given in ChEMBL document CHEMBL3751743, “Synthesis and anti-cancer screening of novel heterocyclic-(2H)-1,2,3-triazoles as potential anti-cancer agents” (Medchemcomm, 2015).

Experiment: Cytotoxicity against human Hs578T cells assessed as reduction of cell viability after 48 hrs by calcein-AM-based fluorescence analysis
Type: functional
Conditions: Hs-578T
Summary of the method: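 Cells seeded at 3,000 per well in DMEM with 10% FBS and left overnight at 37 °C. A range of compound concentrations or vehicle was then added for 48 h. Cells were washed with DPBS pH 7.4 and loaded with 2 μM calcein-AM for 30 min at 25 °C. Fluorescence read at ex 490/em 520 nm; viability is given relative to untreated control (100%). Mean ± s.d.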

COc1cc(OC)cc(-c2n[nH]nc2-c2cc3ccccc3s2)c1
GI50: 65 nM
